Reference: ChEMBL document CHEMBL2413075, “Structure activity relationship study of benzo[d]thiazol-2(3H)one based σ receptor ligands” (Bioorg Med Chem Lett, 2013)

Experiments:
[1] = Displacement of [3H]DTG from sigma 2 receptor in rat liver membranes; assay type: cell membranes, Membrane
How it was run: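 Rat liver membranes in a 96-well high-throughput format. Sigma-2 sites labeled with 5 nM [3H]DTG, with 300 nM (+)-pentazocine present to mask sigma-1. Nonspecific binding defined with 10 μM haloperidol. Ki values derived from displacement.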

[2] = species: Rattus norvegicus; assay: Selectivity ratio of Ki for sigma 2 receptor in rat liver membranes to Ki for sigma 1 receptor in rat liver membranes; assay type: cell membranes; conditions: Membrane
[3] = target: Sigma non-opioid intracellular receptor 1 (Rattus norvegicus, UniProt Q9R0C9); assay: Displacement of [3H](+)-pentazocine from sigma 1 receptor in rat liver membranes; assay type: cell membranes, Membrane
How it was run: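 Rat liver membranes in a 96-well high-throughput format. Sigma-1 sites labeled with 5 nM [3H](+)-pentazocine. Nonspecific binding defined with 10 μM haloperidol. Ki values derived from displacement.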

[4] = species: Cavia porcellus; assay: Selectivity ratio of Ki for sigma 2 receptor in guinea pig brain membranes to Ki for sigma 1 receptor in guinea pig brain membranes; assay type: cell membranes
[5] = Binding affinity to sigma 2 receptor in guinea pig brain membranes; assay type: cell membranes, Cavia porcellus, Membrane

Chain of Sigma non-opioid intracellular receptor 1 (Q9R0C9 whole entry): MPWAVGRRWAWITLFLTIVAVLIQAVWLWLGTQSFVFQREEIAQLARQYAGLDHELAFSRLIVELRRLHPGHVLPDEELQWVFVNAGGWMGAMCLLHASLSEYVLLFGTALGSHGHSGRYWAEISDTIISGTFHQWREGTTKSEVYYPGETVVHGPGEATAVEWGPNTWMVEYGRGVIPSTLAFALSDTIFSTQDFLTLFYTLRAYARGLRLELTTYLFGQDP

Compound	Ki [1] [nM]	Ratio Ki [2]	Ki [3] [nM]	Ratio Ki [4]	Ki [5] [nM]
O=c1sc2ccccc2n1CCCN1CCCCCC1	177	43	4.1		
O=c1sc2cc(CCCF)ccc2n1CCN1CCCCCC1		486			
CCCCc1ccc2c(c1)sc(=O)n2CCCCCCN1CCCCCC1	4.1	0.3	12		
CCCc1ccc2c(c1)sc(=O)n2CCCCCCN1CCCCCC1	2.3	0.4	6.3		
CCCC(=O)c1ccc2c(c1)sc(=O)n2CCCCN1CCCCCC1	21.6	4.5	4.8		
CCC(=O)c1ccc2c(c1)sc(=O)n2CCCCCCN1CCCCCC1	1.1	0.1	10.4		
CCCc1ccc2c(c1)sc(=O)n2CCN1CCCCCC1	270	169	1.6	> 1000	> 1000
O=c1sc2ccccc2n1CCCCN1CCCCCC1	101	31	3.2		
CCC(=O)c1ccc2c(c1)sc(=O)n2CCCN1CCCCCC1	305	83	3.7		
CCC(=O)c1ccc2c(c1)sc(=O)n2CCCCN1CCCCCC1	30.3	3	10.3		
CCCC(=O)c1ccc2c(c1)sc(=O)n2CCCCCN1CCCCCC1	5.7	0.4	16.3		
CCCCc1ccc2c(c1)sc(=O)n2CCCCN1CCCCCC1	4.4	2.4	1.9		
CCCc1ccc2c(c1)sc(=O)n2CCCN1CCCCCC1	17.2	13	1.4		
O=c1sc2ccccc2n1CCN1CCCCCCC1	716	74	9.7		
CCC(=O)c1ccc2c(c1)sc(=O)n2CCCCCN1CCCCCC1	8.3	0.7	12.2		

The remaining compounds from weak to strong by Ki [1], led by results:

Ki [1] [nM]	Ratio Ki [2]	Ki [3] [nM]	Compound	Ratio Ki [4]	Ki [5] [nM]
8260	14	578	O=c1sc2ccccc2n1CCN1CCCC1		
4790	41	116	CCC(=O)c1ccc2c(c1)sc(=O)n2CCN1CCCC1		
2180	484	4.5	CCC(=O)c1ccc2c(c1)sc(=O)n2CCN1CCCCCC1		
104	39	2.6	CCCC(=O)c1ccc2c(c1)sc(=O)n2CCCN1CCCCCC1		
15.3	7	2.2	CCCCc1ccc2c(c1)sc(=O)n2CCCN1CCCCCC1		
4.3	0.7	6.1	CCCc1ccc2c(c1)sc(=O)n2CCCCN1CCCCCC1		
2.5	0.4	7	O=c1sc2ccccc2n1CCCCCN1CCCCCC1		
2.4	0.3	7.5	O=c1sc2ccccc2n1CCCCCCN1CCCCCC1		
2.3	0.2	10.8	CCCC(=O)c1ccc2c(c1)sc(=O)n2CCCCCCN1CCCCCC1		
1.6	0.3	4.6	CCCc1ccc2c(c1)sc(=O)n2CCCCCN1CCCCCC1		
